Data taken from the RNAGym collection of RNA variant scans (doi:10.1101/gad.245936.114).
This sample holds only a part of the variants without activity.

B1: tRNA (parent)
chain: CUCUCGGUAGCCAAGUUGGUUUAAGGCGCAAGACUUUAAUUUAUCACUACGAAAUCUUGAGAUCGGGCGUUCGACUCGCCCCCGGGAGAUUUUUUCCUCGAGCAA

Variants of: B1
Test: nonsense suppression (GFP-seq) (ratio to wild type); higher = more function; SUP4oc tRNA, yeast GFP reporter sort-seq
Procedure, shortened: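 Yeast carrying genome-integrated SUP4oc tRNA variants from a library with ~3% random mutations were grown in raffinose/galactose medium with 80 mg/L adenine. Each strain also carried a galactose-driven GFP ochre reporter and RFP. Cells were sorted into GFP/RFP bins, and each bin was Illumina-sequenced (phred ≥30). Nonsense suppression (GFPSEQ) is the bin median GFP/RFP, weighted by each variant's estimated cell share per bin, relative to wild-type SUP4oc; variants needed ≥100 reads and ≥30 cells.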

Variant | nonsense suppression
G61A A89G | 0.0396
G61A A89C | 0.0288
U55A C64G | ≤ 0.026
U35C G61A | 0.0378
U35C A74G | ≤ 0.026
U35A G73U G84C | ≤ 0.026
G61C G88U | 0.0792
G61C G88A | 0.0268
A54U A89C | ≤ 0.026
U55A G85C | ≤ 0.026
C56A G65C | ≤ 0.026
C34U U63C G85C | ≤ 0.026
A54C G69C C75U U76G G85C | ≤ 0.026
U57A C82A | ≤ 0.026
U55C C64G | 0.0515
A60C G61U | 0.768
A60G C81U | 0.0488
A54G G61A U76C C77G | ≤ 0.026
G59C G85A | 0.114
G59A G84C | ≤ 0.026
U57A G66A G78C C82A | ≤ 0.026
U57G G85C | ≤ 0.026
A60U G78C G85A | 1.16
C34U A60C C72A | ≤ 0.026

Variant | nonsense suppression
A54U G61A | 0.611
A54U G61U | 1.16
C34U G69A A89C | ≤ 0.026
A54U C64U | 0.0513
A60U U71G | ≤ 0.026
G61C G65A C68U | ≤ 0.026
A54U C56G C72A | ≤ 0.026
A60C A62U | 0.0785
U35G C68G C82U | ≤ 0.026
U58C A60C | 0.0568
A60G A74G | 0.0684
A60G A74C | 0.0318
G61A G73A | 0.202
G59C G61C | ≤ 0.026
U57G U71A | ≤ 0.026
U57A G61A | 0.0464
U58A U70C G86C A89C | ≤ 0.026
U57A A60C | 0.0859
G61A G85U | 0.429
A54U G67A | 0.0673
A60U C81U | 0.818
U58C A89C | ≤ 0.026
U57C C79U | ≤ 0.026
A54C G67U | ≤ 0.026

Variant | nonsense suppression
A54U C81A | ≤ 0.026
U58A U70C A74G | ≤ 0.026
A60G A89U | 0.0291
C56A U63G | ≤ 0.026
U55C A87C | 0.0719
G61C G67A | 0.0647
G61A C64G | 0.0404
U58A G61A | 0.0532
A60G C64G | ≤ 0.026
G59A C75A | 0.717
A54C U76C | 0.232
U55C G61A | 0.194
G61C G73A | 0.213
G61C A74U C83G | ≤ 0.026
G61C A87C | 0.0361
G61C A87G | 0.247
G61C A87U | 0.3
G61C U63C | 0.196
G61C U63G | 0.12
U58C U63C | 0.144
G61U A62U | 0.0397
C34U U35G U57C G61A C82U | ≤ 0.026
A54C C81U | 0.21
A54C U58A | 0.135

Variant | nonsense suppression
A60C C75U | 0.167
A54C U57A | 0.0382
U55C C83G | 0.0314
U55C G66A | 0.0631
G59U A62C A89G | ≤ 0.026
G61A G66C | ≤ 0.026
U55A G67U | ≤ 0.026
C34U A62G | ≤ 0.026
C56G A62G | ≤ 0.026
A54G G73A | 0.122
U57A C81G A89G | ≤ 0.026
A60G G84A | 0.269
G61C A89C | ≤ 0.026
U55G U63G U71C G88A | ≤ 0.026
C34U G59U | ≤ 0.026
G59C G66U C83A A87C | ≤ 0.026
A60C G73C | 0.0519
A60C G73U | 0.049
U58G G85U G86U | ≤ 0.026
G61A C68G | 0.0366
G61A C68U | 0.609
U57C A89G | ≤ 0.026
G61C C64U C68G G84A | ≤ 0.026
U57G G78A | 0.0374

Variant | nonsense suppression
A60C G67A | ≤ 0.026
A54C C64U | 0.0402
U55C G65A | 0.0796
G59U | 0.116
U58A G59A U63A G69C U70G | ≤ 0.026
A54G C79U | 0.0263
A54C G61C | 0.216
A54C G61A | 0.334
A60G C75A | 0.976
A54U G84U | 0.0565
C34U A60G | 0.0428
U55A A60C C75U G78C C79G A89G | ≤ 0.026
U58C G73A | 0.0472
U35A G59A G67A | ≤ 0.026
U35A U57G C81U G85C A87U | ≤ 0.026
A54C A74G | 0.0575
A54C A74C | ≤ 0.026
U58A A74G G88A | ≤ 0.026
U55C A74G | 0.144
U55C G73A | 0.0331
U55C G73U | 0.0422
U57C U58A A62C | ≤ 0.026
G61C C75G | 1.21
G61C C75A | 1.06

Variant | nonsense suppression
A54C G78A | 0.107
G59U A89G | ≤ 0.026
U35C G73A | ≤ 0.026
C56A G69A | ≤ 0.026
U35C C77A G85C | ≤ 0.026
A60C A74G | 0.0424
C56G G78C | ≤ 0.026
A60U U63G | 0.789
U57A G84U | 0.0408
G59U U63C | 0.868
U57A C75A | 0.681
U57A C75U | 0.03
A60U G67A | 0.0457
U57G U70G | ≤ 0.026
G61A C80U | 0.232
A60U A62G | 0.112
U57C C81U G84U | ≤ 0.026
A54C G73C | 0.0591
A60C G66C | ≤ 0.026
A54C U71G | ≤ 0.026
A54C U71C | 0.0406
A60U G73A | 0.222
U57A U76A | ≤ 0.026
G61C C81G | 0.248

Variant | nonsense suppression
A54U A60C | 0.279
A54U A60U | 0.965
G59A U76G C77A | ≤ 0.026
C56U G88U | ≤ 0.026
U35G U55C G61C G73U | ≤ 0.026
C34U C81A G88C | ≤ 0.026
U35A U70C G73U C81U | ≤ 0.026
U58G G66U C75A | ≤ 0.026
G61A A62U | 0.311
G61A A62C | 0.0863
G61C C72G | 0.0291
U57C A87G | 0.0399
G61C C80U | 0.731
A54C C82U | 0.211
G61C C79U | 0.202
A60C C79U | 0.14
G61C C77U | 0.0267
G61C C77G | 0.0296
C56G G61C G88U | ≤ 0.026
G61A C75U | 0.923
G61A C75A | 0.842
U35C U70A | ≤ 0.026
A54U | 1.04
